In ChEMBL document CHEMBL3351594, “Cytotoxic dimeric epipolythiodiketopiperazines from the ascomycetous fungus Preussia typharum” (J Nat Prod, 2014):
Calls of active or inactive are those of the source. The rule behind the calls is not given here.

Key:
SK-MEL-2 = test: Cytotoxicity against human SK-MEL-2 cells by SRB method; format: functional
Summary of the method: (§1)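 NCI-60 in vitro drug screening panel. Values are the molar concentrations giving 50% growth inhibition (GI50) and total growth inhibition (TGI).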

[1] = Cytotoxicity against human UACC62 cells by SRB method; format: functional
Summary of the method: (§2)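 NCI-60 in vitro screen panel of human tumor lines; GI50 (molar concentration giving 50% growth inhibition) and TGI (total growth inhibition) taken from dose–response data.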

[2] = Cytotoxicity against human OVCAR3 cells by SRB method; format: functional; summary of the method: as §1
[3] = Cytotoxicity against human OVCAR5 cells by SRB method; format: functional; summary of the method: as §1
ACHN = test: Cytotoxicity against human ACHN cells by SRB method; format: functional; summary of the method: as §1
TK-10 = test: Cytotoxicity against human TK10 cells by SRB method; format: functional; summary of the method: as §2
DU-145 = test: Cytotoxicity against human DU145 cells by SRB method; format: functional; summary of the method: as §1
MCF7 = test: Cytotoxicity against human MCF7 cells by SRB method; format: functional; summary of the method: as §1
MDA-MB-231 = test: Cytotoxicity against human MDA-MB-231 cells by SRB method; format: functional; summary of the method: as §1
[4] = Cytotoxicity against human Hs578T cells by SRB method; format: functional; settings: Hs-578T; summary of the method: as §1
UACC-62 = test: Cytotoxicity against human UACC62 cells assessed as reduction of colony formation incubated for 4 hrs followed by compound washout measured after 14 days relative to vehicle-treated control; format: functional, cell-based
Summary of the method: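 Clonogenic test: 600 UACC-62 cells (RPMI1640, 10% FBS, gentamicin) adhered, exposed 4 h to vehicle (DMSO) or compound, washed with DPBS, fresh medium, grown 14 days; fixed, 0.5% crystal violet in 10% methanol, colonies counted; duplicate/triplicate, n = 2–4 experiments; one-way ANOVA with Dunnett's vs vehicle.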

HeLa [5] = test: Cytotoxicity against human HeLa cells assessed as reduction of colony formation incubated for 4 hrs followed by compound washout measured after 14 days relative to vehicle-treated control; format: functional, cell-based
Summary of the method: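 HeLa cells (300) were plated in dishes and treated with vehicle (DMSO) or compound for 4 h. They were then washed with DPBS and given fresh medium. After 14 days, colonies were fixed, stained with 0.5% crystal violet in 10% methanol and counted. Analysis was one-way ANOVA with Dunnett's post hoc test against vehicle.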

HeLa [6] = test: Cytotoxicity against human HeLa cells; format: functional
Mus musculus = test: Toxicity in athymic nude mouse xenografted with human UACC62 cells assessed as rapid and persistent weight loss at 2 mg/kg, ip; format: organism-based, UACC-62; set-up: dose 2 mg/kg, route intraperitoneal; settings: in vivo
[7] = Toxicity in ip dosed athymic nude mouse xenografted with human UACC62 cells administered every 4 days; format: organism-based, UACC-62; settings: in vivo
Summary of the method: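 Female athymic nude mice received 2 × 10^6 UACC-62 cells sc into each flank and were randomized at a median tumor volume of 150 mm3 (n = 5/group). Compound was given ip in DMSO–Cremophor (1:1) diluted in 200 μL DPBS (final ≤2.5%). Dose-tolerance testing used 10, 2 and 1.5 mg/kg (every 4 days). Mice were weighed daily for weight loss.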

[8] = Antitumor activity against human UACC62 cells xenografted in athymic nude mouse at 1.5 mg/kg, ip administered every 4 days relative to untreated control; format: functional, UACC-62; settings: route intraperitoneal
Summary of the method: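 Female athymic nude mice received 2 × 10^6 UACC-62 cells sc into each flank, bilaterally. They were randomized at median tumor volume 150 mm3, n = 5 mice/group. Dosing was ip at 1.5 mg/kg every 4 days, in DMSO–Cremophor (1:1) diluted in 200 μL DPBS (DMSO and Cremophor ≤2.5% final). Tumors were measured twice weekly by caliper. T/C% = (treated final − initial mean volume) ÷ (untreated final − initial) × 100.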

HeLa [9] = test: Increase in H3K9 methylation in human HeLa cells assessed as high H3K9me3 expression at 200 nM after 1 to 24 hrs by immunoblotting analysis; format: functional, cell-based
Summary of the method: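 HeLa cells treated with vehicle or 200 nM for 1–24 h; log-phase cells lysed with protease inhibitors, equal protein by SDS-PAGE, PVDF transfer, probed for H3K9me3 and actin, ECL detection.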

[10] = Cytotoxicity against human MIAPaCa2 cells after 24 hrs by MTT assay; format: functional, cell-based; settings: MIA PaCa-2, 24 h
SK-OV-3 = test: Resistance ratio of GI50 for human P-gp expressing SKOV3-M6/6 cells to GI50 for human SKOV3 cells; format: functional
Summary of the method: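 SRB assay in SK-OV-3 and its P-gp/MDR1 single-cell clone SK-OV-3/MDR-1-6/6; GI50 from percent growth dose–response curves, n = 3 or 4 independent experiments; relative resistance taken as ratio of GI50 in the MDR line to parental.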

K562 = test: Cytotoxicity against human K562 cells by SRB method; format: functional; summary of the method: as §1
MOLT-4 = test: Cytotoxicity against human MOLT4 cells by SRB method; format: functional; summary of the method: as §1
RPMI-8226 = test: Cytotoxicity against human RPMI8226 cells by SRB method; format: functional; summary of the method: as §1
A549 = test: Cytotoxicity against human A549 cells by SRB method; format: functional; summary of the method: as §1
[11] = Cytotoxicity against human EKVX cells by SRB method; format: functional; summary of the method: as §1
NCI-H322M = test: Cytotoxicity against human NCI-H322M cells by SRB method; format: functional; summary of the method: as §1
NCI-H522 = test: Cytotoxicity against human NCI-H522 cells by SRB method; format: functional; summary of the method: as §1
[12] = Cytotoxicity against human HCT15 cells by SRB method; format: functional; summary of the method: as §1
SF-268 = test: Cytotoxicity against human SF268 cells by SRB method; format: functional; summary of the method: as §1
U-251 = test: Cytotoxicity against human U251 cells by SRB method; format: functional; summary of the method: as §2
Malme-3M = test: Cytotoxicity against human MALME-3M cells by SRB method; format: functional; summary of the method: as §1
[13] = read-out: LC50 (the source's name)

## CC(C)[C@@]12SS[C@]3(C(=O)N1C)[C@@H](O)[C@]1(C45c6ccccc6N[C@H]4N4C(=O)[C@@]6(CO)SS[C@@]4(C(=O)N6C)[C@H]5O)c4ccccc4N[C@@H]1N3C2=O (stereo partly specified)
SK-MEL-2
  GI50: 9.8 nM
  TGI: 20.4 nM
SK-MEL-2; [13]
  CC50: 43.7 nM
[1]; UACC-62
  GI50: 18.2 nM
  TGI: 72.4 nM
[1]; UACC-62, read-out: LC50 (the source's name)
  CC50: 295 nM
[2]; OVCAR-3
  GI50: 10.7 nM
  TGI: 26.3 nM
[2]; OVCAR-3, read-out: LC50 (the source's name)
  CC50: 85.1 nM
[3]; OVCAR-5
  GI50: 52.5 nM
  TGI: 138 nM
[3]; OVCAR-5, read-out: LC50 (the source's name)
  CC50: 363 nM
ACHN
  GI50: 15.5 nM
  TGI: 60.3 nM
ACHN; [13]
  CC50: 234 nM
TK-10
  GI50: 11.7 nM
  TGI: 24.5 nM
TK-10; [13]
  CC50: 57.5 nM
DU-145
  GI50: 14.8 nM
  TGI: 53.7 nM
DU-145; [13]
  CC50: 200 nM
MCF7
  GI50: 10 nM
  TGI: 55 nM
MCF7; [13]
  CC50: 166 nM
MDA-MB-231
  GI50: 18.6 nM
  TGI: 70.8 nM
MDA-MB-231; [13]
  CC50: 324 nM
[4]
  GI50: 26.3 nM
  TGI: 447 nM
UACC-62
  Activity: Dose-dependent effect
HeLa [5]
  Activity: Dose-dependent effect
HeLa [6]
  GI50: 20 nM
Mus musculus
  Activity: Toxic
[7]
  MTD at 96 h: 1.5 mg/kg
[8]
  T/C: 67%
HeLa [9]
  Activity: Active
[10]
  IC50: 6.6 nM
SK-OV-3
  Ratio: 1.7
K562
  GI50: 14.8 nM
  TGI: 115 nM
K562; [13]
  CC50: > 50000 nM
MOLT-4
  GI50: 13.2 nM
  TGI: 67.6 nM
MOLT-4; [13]
  CC50: > 50000 nM
RPMI-8226
  GI50: 12.3 nM
  TGI: 34.7 nM
RPMI-8226; [13]
  CC50: > 50000 nM
A549
  GI50: 26.3 nM
  TGI: 93.3 nM
A549; [13]
  CC50: 263 nM
[11]
  GI50: 28.2 nM
  TGI: 257 nM
[11]; [13]
  CC50: 2040 nM
NCI-H322M
  GI50: 20 nM
  TGI: 102 nM
NCI-H322M; [13]
  CC50: 490 nM
NCI-H522
  GI50: 8.5 nM
  TGI: 17.8 nM
NCI-H522; [13]
  CC50: 38 nM
[12]; HCT-15
  GI50: 17 nM
  TGI: 89.1 nM
[12]; HCT-15, read-out: LC50 (the source's name)
  CC50: 479 nM
SF-268
  GI50: 22.4 nM
  TGI: 107 nM
SF-268; [13]
  CC50: 417 nM
U-251
  GI50: 17.8 nM
  TGI: 61.7 nM
U-251; [13]
  CC50: 178 nM
Malme-3M
  GI50: 7.8 nM
  TGI: 18.6 nM
Malme-3M; [13]
  CC50: 45.7 nM
